# Screens: PubChem, The Scripps Research Institute Molecular Screening Center
# Sampled rows, rich in hits. Any-hit rate of the full collection: about 3.7%.
# rCAG RNA binder – binds r(CAG) RNA repeats; AID 651821; r(CAG) RNA repeat, TO-PRO-1 dye displacement fluorescence; inhibition, % at 3 µM; 370,000 compounds, 1.3% hits;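 active = inhibition above the plate cutoff, the mean of all test compounds on that plate plus 3 SD, cut at about 35% in these data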;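 also: higher means more dye released from RNA so lower well fluorescence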
# core dimer inh – HCV core protein dimerization inhibition; TR-FRET GST/Flag-core106 dimerization, 1536-well; inhibition, % at 5 µM; 300,000 compounds, 0.33% hits; AID 1899;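 active = inhibition above the mean of all tested compounds plus 3 SD, set per screening campaign, cut at about 45% in these data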
#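 System – GST-tagged and Flag-tagged HCV core protein residues 1-106 · Repeats – one well for each compound · Technique – TR-FRET 671 and 617 nm emission · Doses – one concentration, 5 µM, in 0.5% DMSO · Times – 4 h, 22.5 °C incubation · Also added – Eu donor and XL665 acceptor anti-tag antibodies · Measure – percent inhibition of core106 dimerization signal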
# NS3 helicase inh – blocks Hepatitis C virus NS3 helicase unwinding. NS3 helicase DNA unwinding, Cy5 molecular beacon fluorescence. inhibition, % at 10.9 µM. 290,000 compounds, 0.56% hits. AID 1800;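 active = inhibition above the mean of all tested compounds plus 3 SD, set per campaign, cut at about 35% in these data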
#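 System: Hepatitis C virus NS3 helicase domain fragment enzyme | Reagent: Annealed dual-labelled DNA beacon duplex, ATP-started | Compound dosing: 10.9 µM single point, 0.8% DMSO | Incubation: 1 h reaction at 25 °C, ATP-initiated | Technique: Cy5 fluorescence | Evaluation: Percent inhibition from t60/t0 fluorescence ratio | Benchmarks: Low DMSO, high thioflavine S at 110 µM | Replication: Singlicate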
# TAAR1 agonist – agonists of human TAAR1; Q96RJ0; CHO RD-HGA16 TAAR1, Fluo-8 calcium fluorescence; vehicle wells 0%, saturating PEA agonist 100%; activation, % at 3 µM; 360,000 compounds, 0.99% hits;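 active = activation above the mean activation of all test compounds in the run plus 3 SD, cut at about 38% in these data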
# Target sequence (Q96RJ0 whole entry, looked up): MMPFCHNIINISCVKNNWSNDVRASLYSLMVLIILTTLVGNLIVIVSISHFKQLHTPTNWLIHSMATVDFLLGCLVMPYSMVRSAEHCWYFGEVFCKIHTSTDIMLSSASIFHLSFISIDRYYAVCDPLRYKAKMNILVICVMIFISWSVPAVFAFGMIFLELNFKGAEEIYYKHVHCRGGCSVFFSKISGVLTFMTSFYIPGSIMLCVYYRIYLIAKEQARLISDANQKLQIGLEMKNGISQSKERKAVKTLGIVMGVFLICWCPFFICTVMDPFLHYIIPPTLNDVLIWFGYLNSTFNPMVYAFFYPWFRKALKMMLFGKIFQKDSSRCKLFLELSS
#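 System: CHO RD-HGA16 cells carrying human TAAR1 plus Gα16; Incubation: 17-24 h seeding, 75 min 37 °C dye, 30 min RT; Measured by: Fluo-8 fluorescence, 5 s baseline then 140 s kinetic read; Control set: DMSO and PEA EC100; Replication: single well for each compound.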
# TAAR1 antagonist – antagonists of human TAAR1. Q96RJ0. CHO RD-HGA16 TAAR1, Fluo-8 calcium fluorescence, antagonist. inhibition, % at 3 µM. 360,000 compounds, 1.5% hits. AID 624466;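 active = inhibition above a per-plate cutoff, the mean inhibition of test compounds on that plate plus 3 SD, cut at about 49% in these data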
#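 Assay system: RD-HGA16 CHO cells with stable hTAAR1 and Gα16 / Reagent: EC80 β-phenethylamine stimulus / Doses: 3 µM, single point / Timing: dye loading 75 min at 37 °C, then 30 min room temperature / Measured by: Fluo-8 intracellular calcium dye fluorescence, real-time kinetic reads / Controls: vehicle wells and EC80 agonist wells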
# TAAR1 ag confirm – confirmation of human TAAR1 agonists; AID 651783; 2,400 compounds, 82% hits; shares compounds with TAAR1 agonist; activation, % at 3 µM; CHO RD-HGA16 TAAR1, Fluo-8 calcium fluorescence; scaled: DMSO 0%, maximal phenethylamine 100%;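 active = activation above a cutoff set at the run's mean compound activation plus 3 SD, cut at about 39% in these data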
# Ga16 nonsel ag – nonselective agonism, TAAR1 counter-screen; AID 651787; shares compounds with TAAR1 agonist; 2,400 compounds, 50% hits; CHO-Ga16 parental, Fluo-8 calcium fluorescence; normalized to maximal ATP response, DMSO zero; activation, % at 3 µM;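 active = activation above the run cutoff, the mean activation over all tested wells plus 3 SD, cut at about 12% in these data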
# TAAR1 desens – TAAR1 response desensitization, agonist counter-screen | CHO RD-HGA16 hTAAR1, Fluo-8 calcium, beta-PEA response inhibition | shares compounds with TAAR1 agonist | inhibition, % at 3 µM | 2,400 compounds, 46% hits | AID 651951;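 active = inhibition above the run cutoff, the mean inhibition of all test compounds plus 3 SD, cut at about 49% in these data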;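 also: beta-PEA stimulus applied at its EC80; loss of beta-PEA calcium signal after compound pretreatment read as receptor desensitization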
# Ga16 nonsel ant – nonselective Ga16 antagonism, counter-screen | CHO-Ga16 ATP-induced calcium, Fluo-8 fluorescence | shares compounds with TAAR1 agonist | inhibition, % at 3 µM | 2,400 compounds, 39% hits | AID 651952;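 active = inhibition above the plate's mean compound inhibition plus 3 SD, computed per plate, cut at about 22% in these data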
# Numbers stand for hits; i = inactive; nt = no result given.
SMILES,rCAG RNA binder,core dimer inh,NS3 helicase inh,TAAR1 agonist,TAAR1 antagonist,TAAR1 ag confirm,Ga16 nonsel ag,TAAR1 desens,Ga16 nonsel ant
Cn1c2ccccc2c(=O)c2c(=O)n(C3CCCCC3)c(-c3cccs3)nc21,i,i,i,54,i,104,75,61,22
Cc1ccc(OCC(=O)NNC(=S)NC(=O)c2ccc(Br)o2)c(C)c1,i,nt,i,i,i,nt,nt,nt,nt
CC(Cc1ccccc1)N/C=C1\CC(=O)NC1=O (stereo not drawn),i,i,i,74,53,72,i,i,i
Cn1nc(C(=O)OCc2ccccc2F)c2ccccc2c1=O,i,i,i,432,94,i,i,i,28
COCCNc1ncnc2c1ncn2[C@H]1CN(CCc2ccccc2)C[C@@H](CO)O1,i,nt,nt,46,i,48,i,i,i
Cc1cc(C)c(C(=O)OCC(=O)NC(=O)c2ccccc2)c(C)c1,i,i,nt,58.5,69.6,i,i,i,34.0
COP(=O)(CC(=O)C(Cc1ccccc1)NC(=O)OC(C)(C)C)OC (stereo not drawn),i,nt,nt,nt,nt,nt,nt,nt,nt
O=c1c2ccccc2c(C=Nc2cccc(O)c2)c(O)n1-c1ccc2c(c1)OCO2,i,i,i,62.2,i,81.8,40.8,67.2,26.0
O=C(Cc1ccccc1)NC(=S)Nc1cccc(C(F)(F)F)c1,i,i,i,55.5,i,i,14.5,i,i
CCOC(=O)CC[C@@H]1CC[C@]2(CCCN(Cc3ccc(OC)cc3)C2)O1,i,nt,nt,nt,nt,nt,nt,nt,nt
O=C(N[C@H](C(=O)N1CCC[C@H]1C(=O)NCCc1ccccc1Cl)C1CCCCC1)c1cccs1,i,nt,nt,nt,nt,nt,i,nt,i
CC(=O)c1c(C)[nH]c(C(=O)Nc2ccc(Cl)c(S(=O)(=O)N(C)C)c2)c1C,i,i,i,i,i,nt,nt,nt,nt
O=c1[nH]c(CN(CCc2ccccc2)S(=O)(=O)c2ccc(Cl)cc2)nc2ccccc12,i,i,i,79,73,90,14,95,24
O=C(COc1ccc(/C=N/NC(=O)c2ccncc2)cc1)Nc1cccc([N+](=O)[O-])c1,i,i,i,i,i,nt,nt,nt,nt
CCOC(=O)[C@]12CCCC=C1N(Cc1ccc(OC)cc1)C(=O)[C@@H]2CC(=O)N1CCCCC1,i,nt,nt,nt,nt,nt,nt,nt,nt
CCCCCCCCN1C(=O)[C@@H](CC(=O)N2CCC(c3ccccc3)CC2)C[C@@]2(C(=O)OC)C1=C[C@H](C1CCCC1)O[C@@H]2C,i,nt,nt,i,i,nt,nt,nt,nt
COc1ccccc1NS(=O)(=O)c1ccc(C(=O)NCC(c2ccccc2OC)N(C)C)cc1 (stereo not drawn),i,nt,i,i,i,nt,nt,nt,nt
CCCCNC(=O)C1(C(=O)c2ccc(OC)cc2)CC(C(=O)OCC)=NO1 (stereo not drawn),i,nt,nt,nt,nt,nt,nt,nt,nt
COc1ccc(C(=O)C2CCCN(Cc3cc(C)c(O)c(C)c3)C2)c(OC)c1 (stereo not drawn),i,i,i,i,i,nt,nt,nt,nt
CC(C)C[C@H]1CN=C(Nc2ccccc2)N1CCCC1CCCCC1,i,i,i,58.2,i,58.2,26.0,i,27.2
O=C(NNC(=O)c1cc2ccccc2cc1O)c1cccs1,i,i,i,i,i,nt,nt,nt,nt
CC(C)n1nnnc1C1c2ccccc2OCC(=O)N1Cc1cccc(C(F)(F)F)c1 (stereo not drawn),i,nt,nt,nt,nt,nt,nt,nt,nt
O=C(C[C@H]1C(=O)N(CCc2ccccc2)C[C@@H]1c1ccccc1)Nc1ccccc1,i,nt,nt,73,i,77,i,i,i
Cc1ccccc1C(=O)Nc1ccc(S(=O)(=O)Nc2onc(C)c2C)cc1,i,i,i,i,i,nt,nt,nt,nt
O=C(NCCc1c[nH]c2ccccc12)OCc1cn(-c2ccccc2Cl)nn1,i,nt,nt,nt,nt,nt,nt,nt,nt
SMILES,rCAG RNA binder,core dimer inh,NS3 helicase inh,TAAR1 agonist,TAAR1 antagonist,TAAR1 ag confirm,Ga16 nonsel ag,TAAR1 desens,Ga16 nonsel ant
CCCN1CCCCC(NC(=O)OC(C)(C)C)C1=O (stereo not drawn),i,nt,nt,i,i,nt,nt,nt,nt
Fc1cccc(CCN2CCNC[C@H]2Cc2cccc3ccccc23)c1,i,i,nt,68.3,i,80.1,16.5,i,27.4
Cc1cc(C)nc(OC(C(=O)O)C(OCCC(C)C)(c2ccccc2)c2ccccc2)n1 (stereo not drawn),i,i,i,88.8,i,126.7,92.2,i,i
CN(CCc1ccccc1)c1cc2c(c3c1ccn3C)C1CCC2C1 (stereo not drawn),i,nt,nt,82,i,52,i,i,i
O=C(NC1CCCCC1)c1cccc2c1C(=O)c1ccc(N3CCC(Cc4ccccc4)CC3)cc1S2(=O)=O,i,nt,nt,52,61,i,29,i,38
COc1cccc(N2CCN(C3C4CC5CC(C4)CC3C5)CC2)c1 (stereo not drawn),i,i,i,41,i,56,19,i,i
CCOC(=O)c1c(-c2ccc(OC)cc2)csc1NC(=O)CCN1C(=O)c2ccccc2C1=O,nt,i,i,nt,nt,nt,nt,nt,nt
